Laboratory results reported in ChEMBL document CHEMBL1153723, “Cytotoxic effects of cardiac glycosides in colon cancer cells, alone and in combination with standard chemotherapeutic drugs” (J Nat Prod, 2009).
Calls of active or inactive are those of the source. The rule behind the calls is not given here.

What was measured:
[1] = Cytotoxicity against human CC20 cells after 72 hrs by FMCA method relative to digoxin; assay type: functional
HCT-116 [2] = assay: Cytotoxicity against human HCT116 cells after 72 hrs by FMCA method; assay type: functional, cell-based; conditions: HCT-116, 72 h
In short: (§1)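 FMCA: cells seeded at 5000/well onto compound plates at nine concentrations (1:2 serial dilutions in PBS from DMSO solutions), in duplicate, for 72 h at 37 °C. Then washed, given fluorescein diacetate for 50 min at 37 °C, and fluorescence read at 485/520 nm. HT29 and CC20 were grown in DMEM, HCT116 in McCoy's 5A. IC50 from nonlinear regression of log concentration–effect curves; three independent experiments, mean ± SEM.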

[3] = Cytotoxicity against human CC20 cells after 72 hrs by FMCA method; assay type: functional, cell-based; conditions: CC20, 72 h; in short: as §1
HT-29 [4] = assay: Cytotoxicity against human HT-29 cells after 72 hrs by FMCA method; assay type: functional, cell-based; conditions: HT-29, 72 h; in short: as §1
HT-29 [5] = assay: Cytotoxicity against human HT-29 cells after 72 hrs by FMCA method relative to digoxin; assay type: functional
HCT-116 [6] = assay: Cytotoxicity against human HCT116 cells assessed as survival index at 10 uM after 72 hrs by FMCA method; assay type: functional; conditions: HCT-116, 72 h, read-out: Survival
In short: (§2)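 Library screen by FMCA at a final 10 µM (10 mM DMSO stocks diluted in PBS); 5000 cells/well, 72 h at 37 °C, then fluorescein diacetate for 50 min with fluorescence at 485/520 nm. Survival index is well fluorescence as % of control wells after blank subtraction. QC required signal/blank >10 and CV <30% in control and blank wells.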

HT-29 [7] = assay: Cytotoxicity against human HT-29 cells assessed as survival index at 10 uM after 72 hrs by FMCA method; assay type: functional; conditions: HT-29, 72 h, read-out: Survival; in short: as §2
HCT-116 [8] = assay: Cytotoxicity against human HCT116 cells after 72 hrs by FMCA method relative to digoxin; assay type: functional
[9] = Cytotoxicity against human CC20 cells assessed as survival index at 10 uM after 72 hrs by FMCA method; assay type: functional; conditions: CC20, 72 h, read-out: Survival; in short: as §2
MCF7 = assay: Inhibition of TNF-alpha-stimulated NF-kappaB translocation from cytoplasm to nucleus in human MCF7 cells at 0.4 to 10 uM; assay type: functional, cell-based
In short: (§3)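 NF-κB activation high-content kit run per manufacturer: TNF-α-stimulated cells treated at 0.4, 2 and 10 µM (or 0.2, 1 and 5 µM). Cytoplasm-to-nucleus translocation of NF-κB quantified by automated imaging (ArrayScan). TNF-α and bortezomib served as controls.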

[10] = Inhibition of Na+/K+ ATPase relative to digoxin
HT-29 [11] = assay: Inhibition of TNF-alpha-stimulated NF-kappaB translocation from cytoplasm to nucleus in human HT-29 cells at 0.4 to 10 uM; assay type: functional, cell-based; in short: as §3
HeLa = assay: Inhibition of TNF-alpha-stimulated NF-kappaB translocation from cytoplasm to nucleus in human HeLa cells at 0.4 to 10 uM; assay type: functional, cell-based; in short: as §3
[12] = Cytotoxicity against human colon cancer cells after 72 hrs by FMCA method; assay type: functional, cell-based; conditions: Primary cultures of tumor cells from patients

Row | SMILES | Activity [1] | IC50 (HCT-116 [2]) | IC50 [3] | IC50 (HT-29 [4]) | Activity (HT-29 [5]) | viability at 10 µM (HCT-116 [6]) | viability at 10 µM (HT-29 [7]) | Activity (HCT-116 [8]) | viability at 10 µM [9] | inhibition (MCF7) | Activity [10] | inhibition (HT-29 [11]) | inhibition (HeLa) | IC50 [12]
1 | C[C@@H]1O[C@@H](O[C@H]2CC[C@]3(C=O)[C@H]4CC[C@]5(C)[C@@H](C6=CC(=O)OC6)CC[C@]5(O)[C@@H]4CC[C@]3(O)C2)[C@H](O)[C@H](O)[C@H]1O [CONVALLATOXIN] | 0.03 | < 40 nM | < 40 nM | 550 nM | 0.39 | 3% | 20% | 0.04 | 1% |  |  |  |  | 
2 | CO[C@H]1C[C@H](O[C@H]2CC[C@]3(C=O)[C@H]4CC[C@]5(C)[C@@H](C6=CC(=O)OC6)CC[C@]5(O)[C@@H]4CC[C@]3(O)C2)O[C@H](C)[C@H]1O [CYMARIN] |  |  |  |  |  | 4% | 26% |  | 2% |  |  |  |  | 
3 | C[C@@H]1CC[C@@]2(OC1)O[C@H]1[C@@H](O)[C@H]3[C@@H]4CC[C@H]5C[C@@H](O[C@@H]6O[C@H](CO)[C@H](O[C@@H]7O[C@H](CO)C(O)[C@H](O[C@@H]8OC[C@@H](O)[C@H](O)[C@H]8O)[C@H]7O[C@@H]7O[C@H](CO)[C@H](O)[C@H](O[C@@H]8O[C@H](CO)[C@@H](O)[C@H](O)[C@H]8O)[C@H]7O)[C@H](O)[C@H]6O)[C@H](O)C[C@]5(C)[C@H]4CC[C@]3(C)[C@H]1[C@@H]2C (stereo partly drawn) [DIGITONIN] |  | 8700 nM | 9600 nM | 5600 nM |  | 62% | 74% |  | 88% |  |  |  |  | 
4 | C[C@H]1O[C@@H](O[C@H]2[C@@H](O)C[C@H](O[C@H]3[C@@H](O)C[C@H](O[C@H]4CC[C@@]5(C)[C@H](CC[C@@H]6[C@@H]5CC[C@]5(C)[C@@H](C7=CC(=O)OC7)CC[C@]65O)C4)O[C@@H]3C)O[C@@H]2C)C[C@H](O)[C@@H]1O [DIGITOXIN] | 1.71 | 740 nM | 410 nM | 4070 nM | 2.91 | 4% | 28% | 2.74 | 2% | inactive | 0.3 | inactive | inactive | 100 nM
5 | C[C@H]1O[C@@H](O[C@H]2[C@@H](O)C[C@H](O[C@H]3[C@@H](O)C[C@H](O[C@H]4CC[C@@]5(C)[C@H](CC[C@@H]6[C@@H]5C[C@@H](O)[C@]5(C)[C@@H](C7=CC(=O)OC7)CC[C@]65O)C4)O[C@@H]3C)O[C@@H]2C)C[C@H](O)[C@@H]1O [DIGOXIN] | 1 | 270 nM | 240 nM | 1400 nM | 1 | 4% | 24% | 1 | 1% | inactive | 1 | inactive | inactive | 100 nM
6 | CC(=O)O[C@H]1CC[C@@]2(C)[C@H](CC[C@@H]3[C@@H]2CC[C@]2(C)[C@@H](C4=CC(=O)OC4)[C@@H](OC(C)=O)C[C@]32O)C1 [GITOXIGENIN DIACETATE] |  |  |  |  |  | 17% | 40% |  | 2% |  |  |  |  | 
7 | C[C@]12CC[C@H](O)C[C@H]1CC[C@@H]1[C@@H]2CC[C@]2(C)[C@@H](C3=CC(=O)OC3)[C@@H](O)C[C@]12O [GITOXIGENIN] |  |  |  |  |  | 63% | 81% |  | 54% |  |  |  |  | 
8 | CC(=O)O[C@H]1C[C@H](O[C@H]2[C@@H](O)C[C@H](O[C@H]3[C@@H](O)C[C@H](O[C@H]4CC[C@@]5(C)[C@H](CC[C@@H]6[C@@H]5C[C@@H](O)[C@]5(C)[C@@H](C7=CC(=O)OC7)CC[C@]65O)C4)O[C@@H]3C)O[C@@H]2C)O[C@H](C)[C@H]1O[C@@H]1O[C@H](CO)[C@@H](O)[C@H](O)[C@H]1O [LANATOSIDE C] |  |  |  |  |  | 5% | 40% |  | 2% |  |  |  |  | 
9 | CO[C@H]1[C@H](O)[C@H](O[C@H]2CC[C@@]3(C)[C@H](CC[C@@H]4[C@@H]3CC[C@]3(C)[C@@H](C5=CC(=O)OC5)CC[C@]43O)C2)O[C@@H](C)[C@@H]1O [NERIIFOLIN] |  |  |  |  |  | 3% | 19% |  | 2% |  |  |  |  | 
10 | CO[C@H]1C[C@H](O[C@H]2CC[C@@]3(C)[C@H](CC[C@@H]4[C@@H]3CC[C@]3(C)[C@@H](C5=CC(=O)OC5)[C@@H](OC(C)=O)C[C@]43O)C2)O[C@@H](C)[C@@H]1O [OLEANDRIN] | 0.38 | 80 nM | 90 nM | 440 nM | 0.31 | 3% | 20% | 0.3 | 2% | inactive | 0.42 | inactive | inactive | 
11 | C[C@@H]1O[C@@H](O[C@H]2C[C@@H](O)[C@]3(CO)[C@H]4[C@H](O)C[C@]5(C)[C@@H](C6=CC(=O)OC6)CC[C@]5(O)[C@@H]4CC[C@]3(O)C2)[C@H](O)[C@H](O)[C@H]1O [OUABAIN] |  |  |  |  |  | 4% | 22% |  | 3% |  |  |  |  | 
12 | CO[C@H]1[C@H](O)[C@H](O[C@H]2CC[C@@]3(C=O)[C@H](CC[C@@H]4[C@@H]3CC[C@]3(C)[C@@H](C5=CC(=O)OC5)CC[C@]43O)C2)O[C@@H](C)[C@@H]1O [PERUVOSIDE] |  |  |  |  |  | 3% | 24% |  | 2% |  |  |  |  | 
13 | C[C@@H]1O[C@@H](O[C@@H]2C=C3CC[C@@H]4[C@H](CC[C@]5(C)[C@@H](c6ccc(=O)oc6)CC[C@]45O)[C@@]3(C)CC2)[C@H](O)[C@H](O)[C@H]1O [PROSCILLARIDIN] | 0.21 | 60 nM | < 300 nM | 550 nM | 0.39 | 1% | 18% | 0.22 | 3% |  | 0.054 |  |  | 
14 | C[C@]12CC[C@H](O)C[C@H]1CC[C@@H]1[C@@H]2[C@H](O)C[C@]2(C)[C@@H](C3=CC(=O)OC3)CC[C@]12O [SARMENTOGENIN] |  |  |  |  |  | 26% | 63% |  | 4% |  |  |  |  | 
15 | C[C@]12CC[C@H]3[C@@H](CC[C@]4(O)C[C@@H](O)CC[C@]34C=O)[C@@]1(O)CC[C@@H]2C1=CC(=O)OC1 [STROPHANTHIDIN] |  |  |  |  |  | 21% | 58% |  | 3% |  |  |  |  | 
